From ChEMBL document CHEMBL2202989, “New adamantane phenylalkylamines with σ-receptor binding affinity and anticancer activity, associated with putative antagonism of neuropathic pain” (J Med Chem, 2012)

Assays:
PC-3 [1] = assay: Antitumor activity against human PC3 cells xenografted in SCID mouse assessed as bone metastasis at 55 mg/kg, ip administered 5 consecutive days in a week for two cycles measured after 2 cycles relative to control; format: functional; conditions: route intraperitoneal
Outline: (§1)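 PC3 xenografts were grown in SCID mice (10^6 cells per inoculum), 14 mice (28 tumors) per group, dosed ip from about 100 mm3. The test agent was given in 5% Tween 80; paclitaxel was given in Cremophor diluted in saline, with a vehicle of 1:1 ethanol/Cremophor diluted 1:3 in saline. Volume and %ΔT/ΔC were derived from caliper readings twice weekly. Occurrence of primary tumors and of axillary and bone metastases was scored (n = 7). Two-tailed t test.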

BXPC-3 [2] = assay: Induction of apoptosis in human BxPC3 cells assessed as late apoptosis at 15 uM using annexin V/7-AAD by FACS analysis (reference value: 9 %); format: functional
IGROV-1 [3] = assay: Cell cycle arrest in human IGROV1 cells assessed as accumulation at G2 phase at 0.5 uM after 24 hrs using propidium iodide staining by FACS analysis (reference value: 19 %); format: functional
Outline: (§2)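 Cells were plated 24 h before treatment and exposed for 24 h at final 0.5, 5, 15 and 50 μM in 0.5% DMSO, against vehicle-treated controls. Cells were then trypsinised and fixed in cold ethanol for 3 h at 4 °C. They were stained in a mix of RNase (200 μg/mL) and PI (1 mg/mL) for 45 min at room temperature in the dark. Flow cytometry used 488 nm excitation and 10 000 gated cells. Phase percentages were assigned from DNA content.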

BXPC-3 [4] = assay: Cell cycle arrest in human BxPC3 cells assessed as accumulation at sub G1 phase at 50 uM after 24 hrs using propidium iodide staining by FACS analysis (reference value: 9 %); format: functional; outline: as §2
BXPC-3 [5] = assay: Cell cycle arrest in human BxPC3 cells assessed as accumulation at sub G1 phase at 5 uM after 24 hrs using propidium iodide staining by FACS analysis (reference value: 9 %); format: functional; outline: as §2
BXPC-3 [6] = assay: Induction of apoptosis in human BxPC3 cells assessed as total apoptotic death at 5 uM using annexin V/7-AAD by FACS analysis (reference value: 18 %); format: functional
Outline: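 Cells plated 24 h before treatment, then exposed 24 h to 0.5, 5, 15 or 50 μM compound (final DMSO 0.5%); vehicle controls included. Cells scraped and stained with annexin V-FITC and 7-AAD for 15 min on ice in the dark. Flow cytometry with 488 nm excitation, 10,000 gated cells. Early apoptosis was annexin V+/7-AAD−, late was annexin V+/7-AAD+.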

BXPC-3 [7] = assay: Induction of apoptosis in human BxPC3 cells assessed as healthy cells at 50 uM using annexin V/7-AAD by FACS analysis (reference value: 79 %); format: functional
BXPC-3 [8] = assay: Induction of apoptosis in human BxPC3 cells assessed as healthy cells at 5 uM using annexin V/7-AAD by FACS analysis (reference value: 79 %); format: functional
HUVEC = assay: (§3) Growth inhibition of human HUVEC cells after 48 hrs by SRB assay; format: cell-based; conditions: huvec, 48 h
Outline: (§4)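 Cells grown in RPMI 1640 with 5% heat-inactivated FCS, 2 mM L-glutamine and antibiotics, 37 °C, 5% CO2. Seeded at 3500–30000 cells/well and left 24 h before dosing. DMSO solutions added at 10-fold dilutions from 100 to 0.01 μM for 48 h. Cells TCA-fixed and SRB-stained, absorbance read at 540 nm; GI50 derived against the time-zero plate.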

[9] = as §3; format: cell-based; conditions: HUVEC cells; outline: as §4
BXPC-3 [10] = assay: Induction of apoptosis in human BxPC3 cells assessed as cleaved caspase3 containing cells at 0.5 uM by antibody-based FACS analysis (reference value: 8.2 %); format: functional
BXPC-3 [11] = assay: Cell cycle arrest in human BxPC3 cells assessed as accumulation at S phase at 5 uM after 24 hrs using propidium iodide staining by FACS analysis (reference value: 33 %); format: functional; outline: as §2
PC-3 [12] = assay: Cell cycle arrest in human PC3 cells assessed as accumulation at G2 phase at 15 uM after 24 hrs using propidium iodide staining by FACS analysis (reference value: 12 %); format: functional
BXPC-3 [13] = assay: Induction of apoptosis in human BxPC3 cells assessed as early apoptosis at 5 uM using annexin V/7-AAD by FACS analysis (reference value: 9 %); format: functional
IGROV-1 [14] = assay: Induction of apoptosis in human IGROV1 cells assessed as early apoptosis at 5 uM using annexin V/7-AAD by FACS analysis (reference value: 9 %); format: functional
IGROV-1 [15] = assay: Cell cycle arrest in human IGROV1 cells assessed as accumulation at S phase at 50 uM after 24 hrs using propidium iodide staining by FACS analysis (reference value: 29 %); format: functional
Mus musculus = assay: Toxicity in SCID mouse assessed as body weight loss at 40 to 55 mg/kg, ip for 2 to 3 weeks; format: organism-based; design: route intraperitoneal; conditions: in vivo
Outline: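 CD-1 (male and female) and SCID mice dosed ip at 40−55 mg/kg in 5% Tween 80 for chronic 2−3 week regimens. Deaths and body weight loss compared with vehicle (Tween 80 or Cremophor) and reference-drug groups. Weight loss, neurological, behavioral and dietary changes recorded as toxicity signs.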

BXPC-3 [16] = assay: Cell cycle arrest in human BxPC3 cells assessed as accumulation at G2 phase at 5 uM after 24 hrs using propidium iodide staining by FACS analysis (reference value: 12 %); format: functional; outline: as §2
PC-3 [17] = assay: Induction of apoptosis in human PC3 cells assessed as healthy cells at 0.5 uM using annexin V/7-AAD by FACS analysis (reference value: 91 %); format: functional
IGROV-1 [18] = assay: Induction of apoptosis in human IGROV1 cells assessed as cleaved caspase3 containing cells at 50 uM by antibody-based FACS analysis (reference value: 3.9 %); format: functional
PC-3 [19] = assay: Cell cycle arrest in human PC3 cells assessed as accumulation at S phase at 50 uM after 24 hrs using propidium iodide staining by FACS analysis (reference value: 42 %); format: functional
IGROV-1 [20] = assay: Induction of apoptosis in human IGROV1 cells assessed as cleaved caspase3 containing cells at 15 uM by antibody-based FACS analysis (reference value: 3.9 %); format: functional
[21] = Displacement of [3H]1,3-di-otolylguanidine from sigma 2 receptor in rat cerebral cortex membranes; format: cell membranes, Membrane
Outline: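 Rat cerebral cortex membranes incubated with 5 nM [3H]DTG plus 300 nM (+)-pentazocine to mask σ1 sites, together with a range of test concentrations, 2 h at 22 °C in Tris-HCl, pH 7.4. Nonspecific binding defined with 10 μM haloperidol.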

PC-3 [22] = assay: Antitumor activity against human PC3 cells xenografted in SCID mouse assessed as primary tumor occurrence at 55 mg/kg, ip administered 5 consecutive days in a week for two cycles measured after 2 cycles relative to control; format: functional; conditions: route intraperitoneal; outline: as §1
PC-3 [23] = assay: Induction of apoptosis in human PC3 cells assessed as late apoptosis at 50 uM using annexin V/7-AAD by FACS analysis (reference value: 3 %); format: functional
PC-3 [24] = assay: Cell cycle arrest in human PC3 cells assessed as accumulation at S phase at 5 uM after 24 hrs using propidium iodide staining by FACS analysis (reference value: 42 %); format: functional
IGROV-1 [25] = assay: Cell cycle arrest in human IGROV1 cells assessed as accumulation at sub G1 phase at 0.5 uM after 24 hrs using propidium iodide staining by FACS analysis (reference value: 4 %); format: functional

Structure (SMILES): CN1CCN(CCCc2ccc(C(c3ccccc3)C34CC5CC(CC(C5)C3)C4)cc2)CC1 (stereo not drawn)
- Activity (PC-3 [1]): 43%
- Activity (BXPC-3 [2]): 26%
- Activity (IGROV-1 [3]): 23%
- Activity (BXPC-3 [4]): 23%
- Activity (BXPC-3 [5]): 8%
- Activity (BXPC-3 [6]): 21%
- Activity (BXPC-3 [7]): 12%
- Activity (BXPC-3 [8]): 77%
- LC50 (HUVEC): 8.62 µM
- TGI (HUVEC): 5.8 µM
- GI50 at 48 h [9]: 2.98 µM
- Activity (BXPC-3 [10]): 4%
- Activity (BXPC-3 [11]): 23%
- Activity (PC-3 [12]): 11%
- Activity (BXPC-3 [13]): 11%
- Activity (IGROV-1 [14]): 10%
- Activity (IGROV-1 [15]): 28%
- Activity (Mus musculus): Non-toxic
- Activity (BXPC-3 [16]): 10%
- Activity (PC-3 [17]): 95%
- Activity (IGROV-1 [18]): 15.8%
- Activity (PC-3 [19]): 31%
- Activity (IGROV-1 [20]): 61.4%
- IC50 [21]: 0.085 µM
- Activity (PC-3 [22]): 100%
- Activity (PC-3 [23]): 9%
- Activity (PC-3 [24]): 36%
- Activity (IGROV-1 [25]): 4%
